Activity calls are given as the source filed them. No cut-off for these calls is given here.
What was measured:
RAW264.7 [1] = experiment: Antiinflammatory activity in mouse RAW264.7 cells assessed as inhibition of LPS-induced nitric oxide release pretreated for 15 mins before LPS challenge measured after 24 hrs by Griess method; format: functional, cell-based
Summary of the method: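 RAW 264.7 cells pre-incubated 15 min with compound (1–25 range in the table; 1, 5, 10, 25, 50 for dose-response) or DMSO vehicle, then LPS 250 ng/ml for 24 h. Nitrite in supernatant measured by Griess reagent, absorbance at 548 nm against NaNO2 standard. IC50 is the concentration giving 50% inhibition of NO release. Means ± SD of three independent experiments in triplicate.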

[2] = Cytotoxicity against LPS-stimulated mouse RAW264.7 cells assessed as cell viability at 1 to 25 uM pretreated for 15 mins before LPS challenge measured after 24 hrs by MTT assay; format: cell-based; conditions: LPS-stimulated RAW264.7 cells, read-out: Activity
Summary of the method: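 RAW 264.7 cells plated at 10⁵ cells/well, treated with compound at 1–25 in the presence of LPS 250 ng/ml for 24 h. MTT then added for 4 h at 37 °C, formazan extracted in DMSO, absorbance read at 540 nm. Viability expressed relative to untreated controls. Triplicate wells, at least three independent experiments.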

RAW264.7 [3] = experiment: Cytotoxicity against LPS-stimulated mouse RAW264.7 cells assessed as cell viability at 1 to 50 uM pretreated for 15 mins before LPS challenge measured after 24 hrs by MTT assay; format: cell-based; conditions: raw264.7, 24 h
Summary of the method: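 RAW 264.7 cells pre-treated 15 min with compound (1, 5, 10, 25, 50), then LPS 250 ng/ml for 24 h. Viability by MTT: 4 h at 37 °C, formazan dissolved in DMSO, absorbance 540 nm, relative to untreated control. Triplicate; means ± S.D. of three experiments.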

RAW264.7 [4] = experiment: Antiinflammatory activity in mouse RAW264.7 cells assessed as inhibition of LPS-induced NOS2 protein expression pretreated at 5 uM for 15 mins before LPS challenge measured after 24 hrs by Western blotting; format: functional, cell-based
Summary of the method: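 Macrophages pre-incubated 15 min with compound, then LPS 250 ng/ml for 24 h. NOS-2 protein detected by Western blot with β-actin as loading control. A representative of three experiments is shown.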

RAW264.7 [5] = experiment: Antiinflammatory activity in mouse RAW264.7 cells assessed as inhibition of LPS-induced NOS2 mRNA expression pretreated at 5 uM for 15 mins before LPS challenge measured after 4 hrs by RT-PCR analysis; format: functional, cell-based
Summary of the method: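 Macrophages pre-incubated 15 min with compound, then LPS 250 ng/ml for 4 h. NOS-2 mRNA measured by real-time quantitative PCR, samples in duplicate, normalized to housekeeping gene 36B4 (acidic ribosomal phosphoprotein P0). Fold induction taken from average replicate values. Means ± S.D. of three independent experiments in triplicate; Student's unpaired t test vs LPS.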

RAW264.7 [6] = experiment: Inhibition of NF-kappaB activation in LPS-stimulated mouse RAW264.7 cells assessed as IkappaBalpha degradation pretreated at 5 uM for 15 mins before LPS challenge measured after 24 hrs by Western blotting; format: cell-based
RAW264.7 [7] = experiment: Antiinflammatory activity in mouse RAW264.7 cells assessed as inhibition of LPS-induced IL-1alpha production at 5 uM pretreated for 15 mins before LPS challenge measured after 24 hrs by ELISA; format: functional, cell-based
Summary of the method: (§1)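 RAW 264.7 macrophages pre-incubated 15 min with compound or left untreated, then LPS 250 ng/ml for 24 h. IL-6, IL-1, TNF and IFN measured in supernatant by ELISA. Means ± S.D. of three independent experiments run in triplicate.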

RAW264.7 [8] = experiment: Antiinflammatory activity in mouse RAW264.7 cells assessed as inhibition of LPS-induced IL-6 production at 5 uM pretreated for 15 mins before LPS challenge measured after 24 hrs by ELISA; format: functional, cell-based; summary of the method: as §1
RAW264.7 [9] = experiment: Antiinflammatory activity in mouse RAW264.7 cells assessed as inhibition of LPS-induced IFN-gamma production at 5 uM pretreated for 15 mins before LPS challenge measured after 24 hrs by ELISA; format: functional, cell-based; summary of the method: as §1
RAW264.7 [10] = experiment: Antiinflammatory activity in mouse RAW264.7 cells assessed as inhibition of LPS-induced TNFalpha production at 5 uM pretreated for 15 mins before LPS challenge measured after 24 hrs by ELISA; format: functional, cell-based; summary of the method: as §1

Row | SMILES | IC50 (RAW264.7 [1]) [µM] | viability at 24 h, up to 25 µM [2] [%] | inhibition (RAW264.7 [1]) | Activity (RAW264.7 [3]) | Activity (RAW264.7 [4]) | Activity (RAW264.7 [5]) | Activity (RAW264.7 [6]) | Activity (RAW264.7 [7]) | Activity (RAW264.7 [8]) | Activity (RAW264.7 [9]) | Activity (RAW264.7 [10])
1 | C=C1[C@@H]2CC[C@H]3[C@]4(C)CCC[C@@](C)(C(=O)OC)[C@H]4CC[C@]3(C2)[C@H]1OC(=O)CCCCCCCCCCC | > 25 | 95 | – | – | – | – | – | – | – | – | –
2 | C[C@@]12CCC[C@@](C)(C(=O)OCc3ccccc3)[C@H]1CC[C@@]1(CC(=O)O)CCCC[C@H]12 | 7 | 95 | Dose-dependent effect | Non-toxic | Active | Active | Active | Active | Active | Active | Active
3 | C[C@@]12CCC[C@@](C)(C(=O)OC[Si](C)(C)C)[C@H]1CC[C@@]1(CC(=O)O)CCCC[C@H]12 | 7 | 95 | Dose-dependent effect | Non-toxic | Active | Active | Active | Active | Active | Active | Active
4 | C=C1[C@@H]2CC[C@H]3[C@]4(C)CCC[C@@](C)(C(=O)O)[C@H]4CC[C@]3(C2)[C@H]1OC(C)=O | > 25 | 58 | – | – | – | – | – | – | – | – | –
5 | C=C1[C@@H]2CC[C@H]3[C@]4(C)CCC[C@@](C)(C(=O)OC)[C@H]4CC[C@]3(C2)[C@H]1OC(C)=O | > 25 | 40 | – | – | – | – | – | – | – | – | –

From ChEMBL document CHEMBL1759881, “Synthesis and anti-inflammatory activity of ent-kaurene derivatives” (Eur J Med Chem, 2011)
